The values that follow come from PubChem BioAssay AID373 (The Scripps Research Institute Molecular Screening Center, 2006).

For the test, the target named is Sphingosine 1-phosphate receptor 3 (Homo sapiens) (UniProt Q99500). The test is described as follows: human S1P3 receptor agonists, primary screen, cell-based, primary and confirmation, NFAT-BLA reporter (AID 373). The following applies: S1P3 NFAT-BLA reporter cells, agonism, FRET ratio, at 4.5 µM, stronger effect = higher value, relative to 1 µM S1P, basal subtracted. In outline:
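material = human S1P3 NFAT-BLA reporter CHO cells | schedule = 4 h compound at 37 °C, 2 h substrate at RT | measured by = fluorescent BLA substrate, ex 405 nm, em 460/535 nm ratio | controls = 1 µM S1P reference | replication = primary once, confirmation triplicate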

The whole screen tested about 60,000 compounds, of which about 60 (0.1%) were called active. What follows is part of a selection rich in actives, with near analogues and random picks from the rest. Values without a mark were called inactive.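 Rule for the calls: active = activation above the screen-wide mean plus 3 SD (cut at about 4.5% in these data, passing the limit was not always enough); inactive = the rest, inconclusive results apart.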

Sequence of Sphingosine 1-phosphate receptor 3 (Homo sapiens) (Q99500 whole entry, looked up): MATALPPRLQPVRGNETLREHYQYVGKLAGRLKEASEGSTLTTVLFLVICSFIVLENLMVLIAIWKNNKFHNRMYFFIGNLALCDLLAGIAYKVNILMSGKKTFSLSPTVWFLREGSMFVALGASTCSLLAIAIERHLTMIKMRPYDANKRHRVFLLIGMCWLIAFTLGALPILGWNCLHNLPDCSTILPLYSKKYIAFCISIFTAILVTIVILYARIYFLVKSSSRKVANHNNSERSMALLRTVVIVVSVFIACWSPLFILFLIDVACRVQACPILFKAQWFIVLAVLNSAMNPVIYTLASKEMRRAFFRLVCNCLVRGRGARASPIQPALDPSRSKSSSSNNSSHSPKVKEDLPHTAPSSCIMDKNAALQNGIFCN

For the molecule `CC(C)c1ccc(NC(=O)NC2CCCCC2)cc1`, the activation was 0%.
As for `Cc1ccc2nc(NC(=O)C3CCN(S(=O)(=O)c4ccc5c(c4)oc(=O)n5C)CC3)sc2c1`, the activation is -0.9%.
The value for `O=C(O)CCCC(=O)Nc1ccccc1-n1ccnc1` was -0.2%.
With `CCCOc1cccc(C(=O)Nc2nnn(CCC)n2)c1`, the activation was 0%.
Regarding `COc1ccc(-c2noc(COc3ccc(Cl)c(C)c3)n2)cc1`, the activation is -0.7%.
For the molecule `Cc1cc(C)nc(N(C#N)CC(=O)Nc2ccccc2)n1`, the activation was -0.7%.
As for `Cc1nn(-c2cc(Cl)ccc2N)c(=O)c2ccccc12`, the activation is -1.6%.
The value for `CCOCC(=O)NCc1ccc2c(c1)cc(C)n2C` was -0.3%; that for `CN(CC(=O)NC1CCCCC1)S(=O)(=O)c1cccc2cccnc12` was -1.1%; that for `COc1ccc(S(=O)(=O)N2CCC(C(=O)N3CCOCC3)CC2)cc1OC` was -0.8%.
Take `Cc1ccn2cc(C(=O)NC3CCN(Cc4ccccc4)CC3)nc2c1`: the activation was -0.2%.
In the case of `CC(=O)N1CCN(C(=O)Nc2cccc(C(F)(F)F)c2)CC1` it was -0.4%.
In the case of `O=C(Nc1nccs1)C1CCCN1S(=O)(=O)c1cccc2cccnc12` (centres undefined) it was -0.3%; in that of `Cc1cccc2c1N(CC(=O)OC(C)C)C(=O)C2=O`, -0.6%; in that of `COc1ccccc1Nc1ncnc2c1oc1ccccc12`, -1%.
For `Cc1cnc(NC(=O)CSc2nnc(-c3ccc(Cl)cc3Cl)n2N)s1`, the activation was -0.7%.
The value for `CC12CN3CC(C)(CN(C1)C3c1ccc(Cl)cc1Cl)C2=O` (centres undefined) was -0.5%.
`CC(=O)Nc1ccc(NS(=O)(=O)c2cc(C)sc2C)cc1`: the activation is -0.3%.
As for `Cc1ccc(S(=O)(=O)N2CCC(N3CCCCCC3)CC2)cc1`, the activation was -2.7%.
The value for `CC1COC2C(O1)N(S(C)(=O)=O)CCN2S(C)(=O)=O` (centres undefined) was -1.9%; that for `CCOc1ccc(C2C(C(=O)O)c3ccccc3C(=O)N2CCN2CCOCC2)cc1` (centres undefined) was -0.7%.
As for `CC(C)N(C(=O)Cn1c(SCC(=O)N2CCN(c3ccccc3)CC2)nc2ccccc21)C(C)C`, the activation was 0.4%.
The value for `CCn1c(SCC(=O)Nc2cccc(F)c2)nnc1-c1cc2cc(Br)ccc2o1` was 0.7%; that for `CC1CCN(C(=O)CSc2ccc3nnc(-c4cccc(F)c4)n3n2)CC1` was -0.5%; that for `CCOc1ccc(OCC)c(NC(=O)C(NS(=O)(=O)c2ccc3c(c2)oc(=O)n3C)C(C)C)c1` (centres undefined) was 0.3%.
Turning to `CC1CCN(Cc2nc3c(c(=O)n(C)c(=O)n3C)n2CCc2ccccc2)CC1`, the activation is -0.7%.
The value for `CCc1c(C)c2c(C)[nH]nc2oc1=O` was 0.6%.
On to `CCCCC(=O)N(c1ccc(OC)cc1)C1C=CS(=O)(=O)C1` (centres undefined), for which the activation is -0.5%.
The value for `COc1ccc(-c2nc(CS(=O)CC(=O)NCc3cccnc3)c(C)o2)cc1OC` (centres undefined) was -0.9%; that for `CCn1c(SCC(=O)NCc2ccco2)nnc1-c1ccc(N)cc1` was 1.1%; that for `CCN(CC)S(=O)(=O)c1ccc2nc(COC(=O)c3n[nH]c4ccccc34)[nH]c2c1` was 0%.
The value for `C[N+](C)(C)CCOP(=O)([O-])OC[C@H](O)CO` was -3.9%.
In the case of `c1ccc(Nc2n[nH]nc2-c2ccccc2)cc1` it was -1.7%; in that of `O=C(c1ccc(-n2cnnn2)cc1)N1CCN(C(c2ccccc2)c2ccccc2)CC1`, 0.7%.
Regarding `O=C(NCc1cn2ccsc2n1)Nc1cccc(Cl)c1`, the activation was 1.1%.
For the molecule `Cc1cccc(CSc2nnc(Cn3c(=O)sc4ccccc43)n2C)c1`, the activation was -0.9%.
The value for `Cc1cc(C)cc(N(CC(=O)NCC2CCCO2)S(=O)(=O)c2c(C)noc2C)c1` (centres undefined) was -0.2%.
The value for `CCOC(=O)c1ccc(-c2ccc(C(=O)Nc3cccnc3)o2)cc1` was 0.3%.
In the case of `Cc1ccc(-c2noc(CCC(=O)Nc3ccccc3N3CCN(C)CC3)n2)cc1`, the activation was 0.8%.
For `CCN(CC)CCCN1C(=O)C(=O)/C(=C(/O)c2c(C)nc3ccccn23)C1c1ccc(C)o1` (centres undefined), the activation is 0.3%.
The value for `CNC(=O)Nc1cc(C(C)(C)C)no1` was -0.1%; that for `COc1ccc(CCn2c(-c3ccco3)nc3nc4ccccc4nc32)cc1OC` was -1.1%; that for `Cc1ccc(-c2c3c(=O)n(C)c(=O)n(C)c3cn2-c2ccccc2O)cc1` was 0.1%.
For `COc1cccc(-n2c(Cc3cc(=O)[nH]c(=O)[nH]3)nnc2SCC(=O)Nc2ccccc2)c1`, the activation was 0.3%.
The value for `Cc1cccc(NC(=O)COc2ccc(Br)cc2C)n1` was -1%; that for `Cc1cc(/C=N/n2cnnc2)c(C)n1-c1ccc2ncccc2c1` was 0.1%; that for `CCOCCCNC(=O)Cc1cc(=O)[nH]c(=O)[nH]1` was 0.5%.
In the case of `O=S(=O)(Nc1ccccc1N1CCOCC1)c1ccc(Cl)s1` it was 0.7%; in that of `O=c1cc(Cn2nnc(-c3ccc(Cl)cc3)n2)nc2sccn12`, -0.5%.
